Laboratory results as given in ChEMBL document CHEMBL1141444, “Sorbifolivaltrates A-D, diene valepotriates from Valeriana sorbifolia(1)” (J Nat Prod, 2007).

Assay: Cytotoxicity against human PC3M cells by MTT assay
Type: functional, cell-based
Conditions: PC-3M
Outline: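 Human metastatic prostate PC-3M cells seeded at 2000/well, recovered overnight; serial drug dilutions in medium added in quadruplicate, DMSO as negative and doxorubicin as positive control. Incubated about 40 h at 37 °C, 5% CO2, then MTT 0.4 mg/mL for 4 h; medium removed, DMSO added, absorbance read at 650 nm. Percent inhibition plotted to derive IC50.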

Compound	IC50 [µM]
CC(=O)OCC1=CO[C@@H](OC(=O)C=C(C)C)[C@H]2C1=C[C@H](OC(=O)CC(C)C)[C@]21CO1	20
CC(C)=CC(=O)O[C@@H]1OC=C(COC(=O)CC(C)C)C2=C[C@H](OC(=O)CC(C)C)[C@]3(CO3)[C@H]21	2.6
CC(=O)O[C@H]1C=C2C(COC(=O)CC(C)C)=CO[C@@H](OC(=O)CC(C)C)[C@@H]2[C@@]12CO2	3.1
CCC(C)CC(=O)O[C@H]1C=C2C(COC(C)=O)=CO[C@@H](OC(=O)C=C(C)C)[C@@H]2[C@@]12CO2 (stereo not given in full)	12.2
COc1cccc2c1C(=O)c1c(O)c3c(c(O)c1C2=O)C[C@@](O)(C(=O)CO)C[C@@H]3O[C@H]1C[C@H](N)[C@H](O)[C@H](C)O1 [DOXORUBICIN]	1.26
CC(=O)OCC1=CO[C@@H](OC(=O)C=C(C)C)[C@H]2C1=C[C@H](OC(=O)CC(C)C)[C@]2(O)COC(=O)CC(C)C	8.9
CCC(C)CC(=O)O[C@H]1C=C2C(COC(C)=O)=CO[C@@H](OC(=O)C=C(C)C)[C@@H]2[C@@]1(O)COC(=O)CC(C)C (stereo not given in full)	7.3
CC(C)CC(=O)OCC1=CO[C@@H](OC(=O)CC(C)(C)O)[C@H]2C1=C[C@H](OC(=O)CC(C)C)[C@]2(O)COC(=O)CC(C)C	8.9
CC(=O)OCC1=CO[C@@H](OC(=O)CC(C)C)[C@H]2C1=C[C@H](OC(=O)CC(C)C)[C@]21CO1 [VALTRATE]	1.7
CC(=O)OCC1=CO[C@@H](OC(=O)CC(C)(C)O)[C@H]2C1=C[C@H](OC(=O)CC(C)C)[C@]2(O)COC(=O)CC(C)C	11.1
